Assay results published in publication PMC3733550 (Biochemical pharmacology, 2011).
Like-named read-outs stand apart in the source and are kept apart here. Marks after values point to notes of the source that are not given here.

Assays:
[1] = molecular target: T1, ABCG2 (Homo sapiens, UniProt Q9UNQ0); settings: read-out: EC50 PhA; increasing PhA content in ABCG2 over-expressing MDA-MB-231/R cells; cited from earlier work
T1 sequence (Q9UNQ0 1-655): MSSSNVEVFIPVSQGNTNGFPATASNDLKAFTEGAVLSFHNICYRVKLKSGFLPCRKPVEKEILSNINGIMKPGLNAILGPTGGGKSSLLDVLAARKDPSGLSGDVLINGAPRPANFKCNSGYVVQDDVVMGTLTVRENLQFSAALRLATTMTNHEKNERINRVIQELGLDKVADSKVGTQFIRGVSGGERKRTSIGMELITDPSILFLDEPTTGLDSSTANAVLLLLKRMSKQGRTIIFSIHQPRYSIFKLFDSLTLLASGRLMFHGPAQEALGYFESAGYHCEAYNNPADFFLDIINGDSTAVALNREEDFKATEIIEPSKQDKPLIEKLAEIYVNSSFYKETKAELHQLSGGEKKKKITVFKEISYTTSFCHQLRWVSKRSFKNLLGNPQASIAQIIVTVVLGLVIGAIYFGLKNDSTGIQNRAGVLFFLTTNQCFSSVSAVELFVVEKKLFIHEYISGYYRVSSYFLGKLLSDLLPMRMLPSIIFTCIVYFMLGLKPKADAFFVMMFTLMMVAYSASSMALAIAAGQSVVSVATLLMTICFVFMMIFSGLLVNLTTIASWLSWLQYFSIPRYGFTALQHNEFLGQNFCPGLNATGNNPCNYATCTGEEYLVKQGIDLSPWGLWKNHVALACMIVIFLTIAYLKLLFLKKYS

[2] = test system: ABCG2-expressing MDA-MD-231/R cells; assay: Re-sensitization of MDA-MB-231/R cells to mitoxantrone; format: cell-based, human
[3] = test system: MDA-MB-231/V cells; assay: Growth inhibition by mitoxantrone in parental MDA-MB-231/V cells; format: cell-based; settings: Homo sapiens, MDA-MB-231, 72 h, read-out: IC50 value of MX in MDA-MB-231/V cells
[4] = test system: ABCG2 expression in MDA-MB-231/R cells; assay: Western blot analysis of ABCG2 protein levels in MDA-MB-231/R cells; format: cell-based, human; settings: 72 h; A-2 0.5 μM or 1 μM; MX 0.1 μM
[5] = molecular target: T1, ABCG2; assay: Photoaffinity labeling of ABCG2 with [125I]-IAAP in MCF-7 FLV1000 membranes; format: binding; settings: test compound 5 μM
[6] = test system: MDA-MB-231/R; assay: Cell cytotoxicity by MTT assay on MDA-MB-231/R cells; format: cell-based, human; settings: % of control cells (1% DMSO)
Method in brief: (§1)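 Cells grown in RPMI 1640 with 10% FBS and 1.0 mg/ml geneticin at 37°C, 5% CO2, and used within 10 passages. 10^4 cells/well were seeded for 24 h, then exposed for 72 h to test compound (5 or 10 μM; 1% v/v DMSO final). After a PBS wash, MTT was added (3 h, 37°C), formazan dissolved in DMSO, and A590 read. Viability is % of 1% DMSO controls, mean (SD) of three independent determinations.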

[7] = molecular target: T1, ABCG2; assay: ABCG2 ATPase assay; format: biochemical
[8] = test system: MDA-MB-231/V; assay: Cell cytotoxicity by MTT assay on MDA-MB-231/V cells; format: cell-based, human; settings: % of control cells (1% DMSO)
Method in brief: as §1

COc1ccc2c3c([nH]c2c1)[C@H](C=C(C)C)N1C(=O)[C@@H]2CCCN2C(=O)[C@@H]1C3 [FTC, fumitremorgin C]
EC50 [1]: 1300 nM
Resistance index ([2]; MX + test compound 0.05 μM, IC50 of MX R cells + test compound / IC50 of MX V cells): 7.4

O=C1c2c(O)ccc(O)c2C(=O)c2c(NCCNCCO)ccc(NCCNCCO)c21 [Mitoxantrone]
IC50 [3]: 70 nM
IC50 ([2]; Homo sapiens, MDA-MB-231, 72 h, read-out: IC50 of mitoxantrone): 920 nM
Effect on ABCG2 protein levels in R cells [4]: no effect

O=C1/C(=C/c2ccccc2)Oc2ccccc21 [UA-1]
Effect on photolabelling of ABCG2 by [125I]-IAAP (in words) [5]: minimal changes
% Viability MDA-MB-231/R 5 μM ([6]; 5 μM): 68 (10) ^d %
% Viability MDA-MB-231/R 10 μM ([6]; 10 μM): 60 (8) ^c %
ATPase activity (fold stimulation) [7]: 2.8 fold
EC50 [7]: 190 nM
% Viability MDA-MB-231/V 5 μM ([8]; 5 μM): 98 (9) ^d %
% Viability MDA-MB-231/V 10 μM ([8]; 10 μM): 103 (7) ^c %
